Experimental findings from article PMC8015125 (ACS Omega, 2021) are described below.

One assay has as its system PC3 cell line. The assay is described as follows: MTT assay on PC3. The format is cell-based, human. As to conditions: 24 h treatment. In a few lines:
(§1)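 Cells were grown in RPMI or DMEM with 10% FBS, penicillin and streptomycin at 37 °C under 5% CO2. They were seeded at 1 × 10^4 cells/well and exposed 24 h later for 24 h to the test compound at different concentrations (complexes 0–100 μM). After two PBS washes, 0.5 mg mL–1 MTT was added for 3–4 h at 37 °C. Formazan was dissolved in extraction buffer and OD read at 570 nm. % survival was taken relative to untreated cells (100%) to give IC50. Ratios were BPH1/PC3 and WI-38/A549 IC50.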
(In general: Formazan colour is commonly taken as a measure of viable cells.)

A further assay deals with BPH1 cell line. Briefly: MTT assay on BPH1. The format is cell-based, human. The following applies: read-out: IC50 BPH1, 24 h treatment. The essentials:
as §1

The test system of the next assay is A549 cell line. Briefly: MTT assay on A549. The format is cell-based. As to conditions: read-out: IC50 A549, 24 h treatment. The essentials: as §1
For assay [1], the system named is WI-38 lung fibroblast cells. Briefly: MTT assay on WI-38. The format is cell-based. The following applies: read-out: IC50 WI-38, 24 h treatment. The essentials:
as §1

`N.N.[Cl][Pt][Cl]` [cisplatin, reference compound]: in the assay with PC3 cell line, the “R1 = IC50 ratio of BPH1 cells to PC3 cells” value was found to be 1.4. For the same molecule, the IC50 in the assay with PC3 cell line (read-out: IC50 PC3, MTT) amounted to 5.4 ± 1.93 µM; in the assay on BPH1 cell line, 8 ± 1.03 µM; with A549 cell line it was 60.1 ± 2.43 µM; in assay [1], 66.5 ± 2.12 µM.

One may read the IC50 as the concentration at which inhibition is half-maximal.
